Results published in ChEMBL document CHEMBL3098111, “Discovery of 2,5-diarylnicotinamides as selective orexin-2 receptor antagonists (2-SORAs)” (Bioorg Med Chem Lett, 2013).
Activity calls are given as the source filed them. The rule behind the calls is not given here.

Experiments:
[1] = biological target: GABA-A receptor; alpha-1/beta-3/gamma-2 (Homo sapiens) (UniProt P14867+P18507+P28472); experiment: Inhibition of human GABA alpha1beta3gamma2 receptor muscimol binding site at 10 uM relative to control; assay type: protein-complex assay
[2] = biological target: Estrogen receptor beta (Homo sapiens) (UniProt Q92731); experiment: Inhibition of human ERbeta receptor at 10 uM relative to control
[3] = biological target: D(1B) dopamine receptor (Homo sapiens) (UniProt P21918); experiment: Inhibition of human dopamine D5 receptor at 10 uM relative to control
[4] = biological target: Type-2 angiotensin II receptor (Homo sapiens) (UniProt P50052); experiment: Inhibition of human angiotensin AT2 receptor at 10 uM relative to control
Rattus norvegicus [5] = experiment: Antiinsomnic activity in rat EEG model assessed as increase in REM sleep time at 15 mg/kg, po; assay type: functional, organism-based; design: dose 15 mg/kg
How it was run: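 Rats with EEG telemetry given 15 mg/kg orally during their active period, vehicle 20% Vitamin E TPGS in water. Sleep architecture (active wake, light sleep, delta and REM sleep) scored from EEG.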

[6] = biological target: 5-hydroxytryptamine receptor 4 (Cavia porcellus) (UniProt O70528); experiment: Inhibition of guinea pig 5-HT4 receptor at 10 uM relative to control
[7] = biological target: 5-hydroxytryptamine receptor 1B (Rattus norvegicus) (UniProt P28564); experiment: Inhibition of rat 5-HT1B receptor at 10 nM relative to control
[8] = biological target: Prostaglandin F2-alpha receptor (Homo sapiens) (UniProt P43088); experiment: Inhibition of human prostanoid FP receptor at 10 uM relative to control
[9] = biological target: Insulin receptor (Rattus norvegicus) (UniProt P15127); experiment: Inhibition of rat insulin receptor at 10 uM relative to control
[10] = biological target: Histamine H1 receptor (Homo sapiens) (UniProt P35367); experiment: Inhibition of human histamine H1 receptor at 10 uM relative to control
[11] = biological target: Galanin receptor type 2 (Homo sapiens) (UniProt O43603); experiment: Inhibition of human GAL2 receptor at 10 uM relative to control
Rattus norvegicus [12] = species: Rattus norvegicus; experiment: Inhibition of rat GABAB receptor at 10 uM relative to control
[13] = biological target: Vasoactive intestinal polypeptide receptor 1 (Homo sapiens) (UniProt P32241); experiment: Inhibition of human VIP1 receptor at 10 uM relative to control
Vasoactive intestinal polypeptide receptor 1 (Homo sapiens), sequence (P32241 whole entry, looked up): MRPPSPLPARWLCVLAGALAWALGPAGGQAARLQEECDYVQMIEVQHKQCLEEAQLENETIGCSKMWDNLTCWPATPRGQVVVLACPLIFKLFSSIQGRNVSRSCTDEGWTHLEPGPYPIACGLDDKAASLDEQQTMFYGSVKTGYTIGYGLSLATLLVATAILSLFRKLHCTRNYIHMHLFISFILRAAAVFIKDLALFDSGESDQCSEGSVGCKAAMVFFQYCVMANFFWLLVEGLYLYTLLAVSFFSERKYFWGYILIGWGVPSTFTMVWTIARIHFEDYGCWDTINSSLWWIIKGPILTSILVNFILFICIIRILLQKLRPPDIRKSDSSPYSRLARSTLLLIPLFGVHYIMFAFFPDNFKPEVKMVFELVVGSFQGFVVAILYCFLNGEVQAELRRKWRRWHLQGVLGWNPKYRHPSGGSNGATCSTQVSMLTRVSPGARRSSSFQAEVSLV

Histamine H1 receptor (Homo sapiens), sequence (P35367 whole entry): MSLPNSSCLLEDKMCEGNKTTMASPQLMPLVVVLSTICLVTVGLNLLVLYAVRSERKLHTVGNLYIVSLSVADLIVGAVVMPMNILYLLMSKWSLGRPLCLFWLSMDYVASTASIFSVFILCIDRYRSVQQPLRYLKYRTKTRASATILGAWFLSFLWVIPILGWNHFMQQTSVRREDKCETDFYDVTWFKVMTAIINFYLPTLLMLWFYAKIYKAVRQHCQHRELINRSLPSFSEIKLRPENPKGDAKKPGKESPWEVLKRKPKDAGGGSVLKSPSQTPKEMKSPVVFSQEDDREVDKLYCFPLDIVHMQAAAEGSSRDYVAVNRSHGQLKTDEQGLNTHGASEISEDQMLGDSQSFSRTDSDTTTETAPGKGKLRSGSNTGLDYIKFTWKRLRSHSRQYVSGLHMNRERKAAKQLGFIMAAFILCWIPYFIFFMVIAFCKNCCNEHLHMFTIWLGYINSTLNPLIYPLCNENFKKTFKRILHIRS
D(1B) dopamine receptor (Homo sapiens), sequence (P21918 whole entry): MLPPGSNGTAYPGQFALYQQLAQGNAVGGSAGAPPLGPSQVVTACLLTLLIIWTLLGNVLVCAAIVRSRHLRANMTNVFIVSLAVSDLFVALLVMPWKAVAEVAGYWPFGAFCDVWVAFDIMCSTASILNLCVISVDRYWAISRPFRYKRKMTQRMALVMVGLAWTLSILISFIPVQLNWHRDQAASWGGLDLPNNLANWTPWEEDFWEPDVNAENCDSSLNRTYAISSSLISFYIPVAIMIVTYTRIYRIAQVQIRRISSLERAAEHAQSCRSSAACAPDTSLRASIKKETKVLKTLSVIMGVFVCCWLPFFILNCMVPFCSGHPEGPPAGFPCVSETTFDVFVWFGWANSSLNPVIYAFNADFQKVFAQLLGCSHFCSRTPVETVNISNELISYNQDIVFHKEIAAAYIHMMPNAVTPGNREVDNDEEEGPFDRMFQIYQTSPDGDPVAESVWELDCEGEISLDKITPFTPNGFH
5-hydroxytryptamine receptor 4 (Cavia porcellus), sequence (O70528 whole entry): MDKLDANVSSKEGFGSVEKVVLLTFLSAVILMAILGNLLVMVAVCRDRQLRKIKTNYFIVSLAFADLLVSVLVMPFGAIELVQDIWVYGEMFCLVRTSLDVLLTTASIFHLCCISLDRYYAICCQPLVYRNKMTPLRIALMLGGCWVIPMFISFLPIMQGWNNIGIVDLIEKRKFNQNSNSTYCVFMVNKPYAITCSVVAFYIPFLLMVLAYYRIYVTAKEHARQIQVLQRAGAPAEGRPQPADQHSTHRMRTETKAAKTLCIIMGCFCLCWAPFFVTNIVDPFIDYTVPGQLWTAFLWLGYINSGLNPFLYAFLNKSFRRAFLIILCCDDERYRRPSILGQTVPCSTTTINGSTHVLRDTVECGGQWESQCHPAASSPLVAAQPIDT
Type-2 angiotensin II receptor (Homo sapiens), sequence (P50052 whole entry): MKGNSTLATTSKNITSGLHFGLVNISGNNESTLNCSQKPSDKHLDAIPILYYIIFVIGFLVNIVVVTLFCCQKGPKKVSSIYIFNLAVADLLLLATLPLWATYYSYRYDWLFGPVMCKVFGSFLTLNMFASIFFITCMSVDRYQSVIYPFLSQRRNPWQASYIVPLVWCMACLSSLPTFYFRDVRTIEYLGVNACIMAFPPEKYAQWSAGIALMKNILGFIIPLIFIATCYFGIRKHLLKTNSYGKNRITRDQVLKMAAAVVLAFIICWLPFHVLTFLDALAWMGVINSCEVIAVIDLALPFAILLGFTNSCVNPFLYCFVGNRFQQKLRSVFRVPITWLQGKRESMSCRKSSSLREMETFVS
Galanin receptor type 2 (Homo sapiens), sequence (O43603 whole entry): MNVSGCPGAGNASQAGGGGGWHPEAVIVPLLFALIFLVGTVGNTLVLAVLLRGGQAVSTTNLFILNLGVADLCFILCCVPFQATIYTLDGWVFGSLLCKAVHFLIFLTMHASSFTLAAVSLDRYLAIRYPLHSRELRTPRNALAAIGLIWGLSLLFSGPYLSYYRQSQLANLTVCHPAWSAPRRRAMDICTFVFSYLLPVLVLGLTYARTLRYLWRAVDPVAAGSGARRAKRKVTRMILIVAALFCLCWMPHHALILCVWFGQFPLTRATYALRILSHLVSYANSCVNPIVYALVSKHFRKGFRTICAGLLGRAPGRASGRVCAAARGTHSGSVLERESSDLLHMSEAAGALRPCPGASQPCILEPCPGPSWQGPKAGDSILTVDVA
5-hydroxytryptamine receptor 1B (Rattus norvegicus), sequence (P28564 whole entry): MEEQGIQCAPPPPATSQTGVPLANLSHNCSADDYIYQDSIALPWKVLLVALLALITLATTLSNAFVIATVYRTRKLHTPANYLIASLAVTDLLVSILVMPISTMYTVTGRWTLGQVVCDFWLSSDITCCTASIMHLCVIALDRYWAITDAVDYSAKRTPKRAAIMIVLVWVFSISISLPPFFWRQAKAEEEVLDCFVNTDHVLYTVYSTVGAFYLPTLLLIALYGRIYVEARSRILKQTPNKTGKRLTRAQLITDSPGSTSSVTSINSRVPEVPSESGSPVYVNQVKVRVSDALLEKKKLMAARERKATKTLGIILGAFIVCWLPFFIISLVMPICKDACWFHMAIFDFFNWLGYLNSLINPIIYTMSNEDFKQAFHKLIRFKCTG
Prostaglandin F2-alpha receptor (Homo sapiens), sequence (P43088 whole entry): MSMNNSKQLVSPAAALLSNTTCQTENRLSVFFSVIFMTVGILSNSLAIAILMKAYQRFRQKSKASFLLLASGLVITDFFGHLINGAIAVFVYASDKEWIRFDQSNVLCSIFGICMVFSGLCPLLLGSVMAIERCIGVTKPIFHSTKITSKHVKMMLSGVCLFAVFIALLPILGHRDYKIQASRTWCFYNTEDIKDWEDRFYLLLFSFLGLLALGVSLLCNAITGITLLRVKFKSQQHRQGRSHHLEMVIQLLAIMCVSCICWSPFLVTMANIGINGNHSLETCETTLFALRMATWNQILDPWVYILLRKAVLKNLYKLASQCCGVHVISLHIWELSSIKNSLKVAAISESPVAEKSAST
Insulin receptor (Rattus norvegicus), sequence (P15127 27-759 limits assumed): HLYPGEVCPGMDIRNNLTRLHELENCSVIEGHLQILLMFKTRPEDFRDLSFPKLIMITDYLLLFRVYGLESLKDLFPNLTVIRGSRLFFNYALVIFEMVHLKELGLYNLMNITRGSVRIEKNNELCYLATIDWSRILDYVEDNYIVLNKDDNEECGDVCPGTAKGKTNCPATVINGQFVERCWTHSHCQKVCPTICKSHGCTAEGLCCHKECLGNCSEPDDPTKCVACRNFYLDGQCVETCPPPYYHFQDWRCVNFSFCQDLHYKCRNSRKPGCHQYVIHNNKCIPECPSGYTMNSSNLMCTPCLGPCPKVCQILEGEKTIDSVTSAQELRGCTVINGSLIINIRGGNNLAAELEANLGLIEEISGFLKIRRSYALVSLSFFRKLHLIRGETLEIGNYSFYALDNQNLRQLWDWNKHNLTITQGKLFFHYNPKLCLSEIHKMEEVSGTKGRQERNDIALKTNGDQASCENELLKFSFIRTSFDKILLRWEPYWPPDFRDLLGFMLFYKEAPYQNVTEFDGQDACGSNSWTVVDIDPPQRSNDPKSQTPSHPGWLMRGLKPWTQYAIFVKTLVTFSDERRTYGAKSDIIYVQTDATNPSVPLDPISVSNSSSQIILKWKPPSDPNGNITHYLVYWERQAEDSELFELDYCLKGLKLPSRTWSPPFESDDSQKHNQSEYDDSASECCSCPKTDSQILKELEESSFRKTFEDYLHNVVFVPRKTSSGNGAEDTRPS
Insulin receptor (Rattus norvegicus), sequence (P15127 764-1383 limits assumed): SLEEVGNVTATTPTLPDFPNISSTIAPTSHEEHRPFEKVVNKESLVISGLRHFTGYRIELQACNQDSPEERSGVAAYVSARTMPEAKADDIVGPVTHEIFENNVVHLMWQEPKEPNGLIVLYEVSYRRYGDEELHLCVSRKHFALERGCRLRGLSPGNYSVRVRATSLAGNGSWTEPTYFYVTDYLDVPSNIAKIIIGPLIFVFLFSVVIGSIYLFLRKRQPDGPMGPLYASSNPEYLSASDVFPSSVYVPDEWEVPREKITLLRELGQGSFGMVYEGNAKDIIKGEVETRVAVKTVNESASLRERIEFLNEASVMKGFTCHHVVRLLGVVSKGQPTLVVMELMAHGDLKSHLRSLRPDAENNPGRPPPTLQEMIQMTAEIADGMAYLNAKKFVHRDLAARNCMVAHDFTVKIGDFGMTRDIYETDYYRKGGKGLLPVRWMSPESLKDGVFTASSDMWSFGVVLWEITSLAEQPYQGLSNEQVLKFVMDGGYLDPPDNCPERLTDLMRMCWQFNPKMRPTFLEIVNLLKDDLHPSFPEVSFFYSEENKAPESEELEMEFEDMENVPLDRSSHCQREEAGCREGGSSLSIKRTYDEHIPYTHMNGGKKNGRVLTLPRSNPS

inhibition [1]: 39%
inhibition [2]: -7%
inhibition [3]: 3%
inhibition [4]: 18%
inhibition [6]: 22%
inhibition [7]: -4%
inhibition [8]: 19%
inhibition [9]: -5%
inhibition [10]: 10%
inhibition [11]: 6%
inhibition (Rattus norvegicus [12]): 0%
inhibition [13]: 6%
SMILES: COc1ccc(CNC(=O)c2cc(-c3cc(Cl)cc(Cl)c3)cnc2-c2cccnc2)cc1OC
Activity (Rattus norvegicus [5]): Active
